Data reported in paper PMC9271465 (ESMO Open, 2022).

How the values were obtained:
[1] = phase I dose-escalation: safety and tolerability; assay type: in vivo, patients
How it was run: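 Patients receiving ≥1 oral dose (25–300 mg/day) formed the safety set. Dosing was a single dose on day 1, then 21-day continuous daily dosing after 7 days. AEs graded by CTCAE v4.03. DLT window ran from day 1 of cycle 0 to day 21 of cycle 1 (28 days). ECGs were taken before and 1, 2, 4, 6, 10 and 24 h after the first dose.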

[2] = preclinical tolerability in animals; assay type: in vivo; details: preclinical studies; unpublished data

## C=CC(=O)Nc1cc(Nc2ncc(Cl)c(Nc3ccccc3C(=O)C(=O)N(C)C)n2)c(OC)cc1N1CCN(C)CC1 [BPI-15086]
[1]; 25 mg/day (n = 1)
  TRAE, Grade 3 and 4: Hyperglycemia: 0 n (%)
  TRAE, Grade 3 and 4: any: 0 n (%)
  TRAE, all grades: Anemia: 0 n (%)
  TRAE, all grades: Decreased appetite: 1 (100.0) n (%)
  TRAE, all grades: Decreased total protein: 0 n (%)
  TRAE, all grades: Diarrhea: 0 n (%)
  TRAE, all grades: Elevated ALT: 0 n (%)
  TRAE, all grades: Elevated blood glucose: 0 n (%)
  TRAE, all grades: Elevated blood triglycerides: 0 n (%)
  TRAE, all grades: Elevated blood uric acid: 0 n (%)
  TRAE, all grades: Elevated conjugated bilirubin: 0 n (%)
  TRAE, all grades: Elevated serum creatinine: 0 n (%)
  TRAE, all grades: Elevated γ-glutamyltransferase: 0 n (%)
  TRAE, all grades: Hyperglycemia: 0 n (%)
  TRAE, all grades: Hypoalbuminemia: 0 n (%)
  TRAE, all grades: Nausea: 0 n (%)
  TRAE, all grades: Proteinuria: 0 n (%)
  TRAE, all grades: Vomiting: 0 n (%)
  TRAE, all grades: any: 1 (100.0) n (%)
[1]; 50 mg/day (n = 3)
  TRAE, Grade 3 and 4: Hyperglycemia: 0 n (%)
  TRAE, Grade 3 and 4: any: 0 n (%)
  TRAE, all grades: Anemia: 0 n (%)
  TRAE, all grades: Decreased appetite: 0 n (%)
  TRAE, all grades: Decreased total protein: 0 n (%)
  TRAE, all grades: Diarrhea: 0 n (%)
  TRAE, all grades: Elevated ALT: 0 n (%)
  TRAE, all grades: Elevated blood glucose: 1 (33.3) n (%)
  TRAE, all grades: Elevated blood triglycerides: 0 n (%)
  TRAE, all grades: Elevated blood uric acid: 0 n (%)
  TRAE, all grades: Elevated conjugated bilirubin: 0 n (%)
  TRAE, all grades: Elevated serum creatinine: 1 (33.3) n (%)
  TRAE, all grades: Elevated γ-glutamyltransferase: 0 n (%)
  TRAE, all grades: Hyperglycemia: 0 n (%)
  TRAE, all grades: Hypoalbuminemia: 0 n (%)
  TRAE, all grades: Nausea: 1 (33.3) n (%)
  TRAE, all grades: Proteinuria: 0 n (%)
  TRAE, all grades: Vomiting: 0 n (%)
  TRAE, all grades: any: 2 (66.7) n (%)
[1]; 100 mg/day (n = 3)
  TRAE, Grade 3 and 4: Hyperglycemia: 0 n (%)
  TRAE, Grade 3 and 4: any: 0 n (%)
  TRAE, all grades: Anemia: 0 n (%)
  TRAE, all grades: Decreased appetite: 0 n (%)
  TRAE, all grades: Decreased total protein: 1 (33.3) n (%)
  TRAE, all grades: Diarrhea: 0 n (%)
  TRAE, all grades: Elevated ALT: 0 n (%)
  TRAE, all grades: Elevated blood glucose: 0 n (%)
  TRAE, all grades: Elevated blood triglycerides: 0 n (%)
  TRAE, all grades: Elevated blood uric acid: 1 (33.3) n (%)
  TRAE, all grades: Elevated conjugated bilirubin: 0 n (%)
  TRAE, all grades: Elevated serum creatinine: 1 (33.3) n (%)
  TRAE, all grades: Elevated γ-glutamyltransferase: 0 n (%)
  TRAE, all grades: Hyperglycemia: 0 n (%)
  TRAE, all grades: Hypoalbuminemia: 0 n (%)
  TRAE, all grades: Nausea: 1 (33.3) n (%)
  TRAE, all grades: Proteinuria: 0 n (%)
  TRAE, all grades: Vomiting: 1 (33.3) n (%)
  TRAE, all grades: any: 3 (100.0) n (%)
[1]; 200 mg/day (n = 7)
  TRAE, Grade 3 and 4: Hyperglycemia: 0 n (%)
  TRAE, Grade 3 and 4: any: 0 n (%)
  TRAE, all grades: Anemia: 3 (42.9) n (%)
  TRAE, all grades: Decreased appetite: 1 (14.3) n (%)
  TRAE, all grades: Decreased total protein: 2 (28.6) n (%)
  TRAE, all grades: Diarrhea: 2 (28.6) n (%)
  TRAE, all grades: Elevated ALT: 1 (14.3) n (%)
  TRAE, all grades: Elevated blood glucose: 2 (28.6) n (%)
  TRAE, all grades: Elevated blood triglycerides: 2 (28.6) n (%)
  TRAE, all grades: Elevated blood uric acid: 3 (42.9) n (%)
  TRAE, all grades: Elevated conjugated bilirubin: 2 (28.6) n (%)
  TRAE, all grades: Elevated serum creatinine: 2 (28.6) n (%)
  TRAE, all grades: Elevated γ-glutamyltransferase: 2 (28.6) n (%)
  TRAE, all grades: Hyperglycemia: 0 n (%)
  TRAE, all grades: Hypoalbuminemia: 5 (71.4) n (%)
  TRAE, all grades: Nausea: 1 (14.3) n (%)
  TRAE, all grades: Proteinuria: 3 (42.9) n (%)
  TRAE, all grades: Vomiting: 1 (14.3) n (%)
  TRAE, all grades: any: 7 (100.0) n (%)
[1]; 300 mg/day (n = 3)
  TRAE, Grade 3 and 4: Hyperglycemia: 1 (33.3) n (%)
  TRAE, Grade 3 and 4: any: 1 (33.3) n (%)
  TRAE, all grades: Anemia: 0 n (%)
  TRAE, all grades: Decreased appetite: 3 (100.0) n (%)
  TRAE, all grades: Decreased total protein: 0 n (%)
  TRAE, all grades: Diarrhea: 1 (33.3) n (%)
  TRAE, all grades: Elevated ALT: 1 (33.3) n (%)
  TRAE, all grades: Elevated blood glucose: 0 n (%)
  TRAE, all grades: Elevated blood triglycerides: 0 n (%)
  TRAE, all grades: Elevated blood uric acid: 0 n (%)
  TRAE, all grades: Elevated conjugated bilirubin: 0 n (%)
  TRAE, all grades: Elevated serum creatinine: 0 n (%)
  TRAE, all grades: Elevated γ-glutamyltransferase: 0 n (%)
  TRAE, all grades: Hyperglycemia: 3 (100.0) n (%)
  TRAE, all grades: Hypoalbuminemia: 0 n (%)
  TRAE, all grades: Nausea: 3 (100.0) n (%)
  TRAE, all grades: Proteinuria: 0 n (%)
  TRAE, all grades: Vomiting: 2 (66.7) n (%)
  TRAE, all grades: any: 3 (100.0) n (%)
[1]; 25-300 mg/day
  maximum tolerated dose (MTD): not reached
[1]; 28-day evaluation period, any dose level 25-300 mg/day
  dose-limiting toxicities (DLTs): No DLTs were observed
[1]; 300-mg/day group
  treatment-related serious AE (hyperglycemia), patients: one
[1]; All (n = 17)
  TRAE, Grade 3 and 4: Hyperglycemia: 1 (5.9) n (%)
  TRAE, Grade 3 and 4: any: 1 (5.9) n (%)
  TRAE, all grades: Anemia: 3 (17.6) n (%)
  TRAE, all grades: Decreased appetite: 5 (29.4) n (%)
  TRAE, all grades: Decreased total protein: 3 (17.6) n (%)
  TRAE, all grades: Diarrhea: 3 (17.6) n (%)
  TRAE, all grades: Elevated ALT: 2 (11.8) n (%)
  TRAE, all grades: Elevated blood glucose: 3 (17.6) n (%)
  TRAE, all grades: Elevated blood triglycerides: 2 (11.8) n (%)
  TRAE, all grades: Elevated blood uric acid: 4 (23.5) n (%)
  TRAE, all grades: Elevated conjugated bilirubin: 2 (11.8) n (%)
  TRAE, all grades: Elevated serum creatinine: 4 (23.5) n (%)
  TRAE, all grades: Elevated γ-glutamyltransferase: 2 (11.8) n (%)
  TRAE, all grades: Hyperglycemia: 3 (17.6) n (%)
  TRAE, all grades: Hypoalbuminemia: 5 (29.4) n (%)
  TRAE, all grades: Nausea: 6 (35.3) n (%)
  TRAE, all grades: Proteinuria: 3 (17.6) n (%)
  TRAE, all grades: Vomiting: 4 (23.5) n (%)
  TRAE, all grades: any: 16 (94.1) n (%)
[1]; all 17 patients
  AEs leading to drug discontinuation: no adverse events (AEs) causing drug discontinuation were seen
  TRAE: anemia, patients: 17.6%
  TRAE: decreased appetite, patients: 29.4%
  TRAE: decreased total protein, patients: 17.6%
  TRAE: diarrhea, patients: 17.6%
  TRAE: elevated alanine aminotransferase, patients: 11.8%
  TRAE: elevated blood glucose, patients: 17.6%
  TRAE: elevated blood triglycerides, patients: 11.8%
  TRAE: elevated blood uric acid, patients: 23.5%
  TRAE: elevated conjugated bilirubin, patients: 11.8%
  TRAE: elevated serum creatinine, patients: 23.5%
  TRAE: elevated γ-glutamyltransferase, patients: 11.8%
  TRAE: hyperglycemia, patients: 17.6%
  TRAE: hypoalbuminemia, patients: 29.4%
  TRAE: nausea, patients: 35.3%
  TRAE: proteinuria, patients: 17.6%
  TRAE: vomiting, patients: 23.5%
  patients with diarrhea: 3/17
  patients with rash/pruritis: no patient
[1]; all 17 patients (two patients)
  Serious AEs, patients: 11.8%
[2]
  tolerability in animals: well tolerated
